Assay results reported in PMC7551138 (Alzheimer's & Dementia : Translational Research & Clinical …, 2020).

Tests used:
Assay type in all cases: in vivo, human
[1] = CSF and plasma concentrations, Gln‐1062 11 mg vs 16 mg oral galantamine
healthy elderly subjects [2] = test: NeuroCart adaptive tracking test; settings: vs placebo, mean (confidence interval)
Procedure, shortened: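 Joystick task keeping a dot inside a moving circle. Circle speed rises while the dot stays inside and falls when it escapes. The score is % time tracked over 3.5 min, including a 0.5 min run-in. Testing was repeated over time, with extra sessions in the 22 mg cohort. Analysis was mixed-model ANOVA (treatment, time, treatment×time fixed; subject random; baseline covariate), reporting LSM difference versus placebo with CI.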

healthy elderly subjects [3] = test: Visual verbal learning test; settings: for VVLT Delayed word recall correct / VVLT Delayed word recognition RT correct / VVLT Delayed word recognition correct / VVLT Word recall correct 1 / VVLT Word recall correct 2 / VVLT Word recall correct 3: vs placebo, mean (confidence interval)
Procedure, shortened: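 Thirty words were shown repeatedly, with immediate recall after each presentation. After 30 min, delayed recall and recognition among distractor words were tested. This test was not repeated within a day. Analysis was mixed-model ANOVA (treatment, day, treatment×day fixed; subject random), giving LSM difference versus placebo with CI.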

healthy elderly subjects [4] = test: Visual analogue scales; settings: vs placebo, mean (confidence interval)
Procedure, shortened: (§1)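 NeuroCart tests were repeated over time during the 7-day b.i.d. intranasal dosing: eye movements, N-back with 3 working-memory-load conditions, pharmaco-EEG, and 100-mm VAS (Bond and Lader mood/alertness/calmness; nausea). In the 22 mg cohort, EEG at 30 min and 3 h post-dose was dropped. Analysis was mixed-model ANOVA (treatment, time, treatment×time fixed; subject random; baseline covariate), giving LSM difference versus placebo with CI.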

healthy elderly subjects [5] = test: N‐back test; settings: vs placebo, mean (confidence interval)
Procedure, shortened: as §1

healthy elderly subjects [6] = test: Pharmaco‐electroencephalography; settings: vs placebo, mean (confidence interval)
Procedure, shortened: as §1

[7] = 5.5 mg b.i.d. intranasal 7 days

With `COc1ccc2c3c1O[C@H]1C[C@@H](OC(=O)c4ccccc4)C=C[C@@]31CCN(C)C2` [Gln‐1062] the “Gln‐1062 concentrations in CSF” value ([1]; 11 mg Gln‐1062 intranasal) was “below the limit of quantification”, the “Dose‐corrected plasma and CSF concentrations of galantamine cleaved from Gln‐1062, compared with oral galantamine” value ([1]; 11 mg Gln‐1062 intranasal vs 16 mg oral galantamine) was “lower” and the Adaptive tracking (healthy elderly subjects [2]; [7]) was 0.520 (−0.779, 1.818) P = 0.4240 %‐point. For the same compound, the Adaptive tracking (healthy elderly subjects [2]; 11 mg b.i.d. intranasal 7 days) was 0.318 (−0.992, 1.627) P = 0.6266 %‐point, the “VVLT Delayed word recall correct” value (healthy elderly subjects [3]; [7]) was 0.36 (−2.02, 2.73) P = 0.7624 and the “VVLT Delayed word recognition RT correct” value (healthy elderly subjects [3]; [7]) was −49.93 (−166.97, 67.10) P = 0.3944 msec. For the same compound, the “VVLT Delayed word recognition correct” value (healthy elderly subjects [3]; [7]) was −2.60 (−6.60, 1.40) P = 0.1967, the “VVLT Word recall correct 1” value (healthy elderly subjects [3]; [7]) was 0.36 (−1.31, 2.03) P = 0.6635 and the “VVLT Word recall correct 2” value (healthy elderly subjects [3]; [7]) was −0.45 (−2.44, 1.55) P = 0.6545. For the same compound, the “VVLT Word recall correct 3” value (healthy elderly subjects [3]; [7]) was −0.12 (−2.42, 2.17) P = 0.9136, the “VVLT Delayed word recall correct” value (healthy elderly subjects [3]; 11 mg b.i.d. intranasal 7 days) was −0.73 (−3.15, 1.70) P = 0.5486 and the “VVLT Delayed word recognition RT correct” value (healthy elderly subjects [3]; 11 mg b.i.d. intranasal 7 days) was −30.91 (−150.24, 88.41) P = 0.6041 msec. For the same compound, the “VVLT Delayed word recognition correct” value (healthy elderly subjects [3]; 11 mg b.i.d. intranasal 7 days) was −2.19 (−6.24, 1.87) P = 0.2825, the “VVLT Word recall correct 1” value (healthy elderly subjects [3]; 11 mg b.i.d. intranasal 7 days) was 0.62 (−1.07, 2.32) P = 0.4608 and the “VVLT Word recall correct 2” value (healthy elderly subjects [3]; 11 mg b.i.d. intranasal 7 days) was −0.63 (−2.65, 1.40) P = 0.5370. For the same compound, the “VVLT Word recall correct 3” value (healthy elderly subjects [3]; 11 mg b.i.d. intranasal 7 days) was −0.89 (−3.23, 1.44) P = 0.4444, the “VVLT Delayed word recall correct” value (healthy elderly subjects [3]; 22 mg b.i.d. intranasal 7 days) was 0.48 (−1.89, 2.86) P = 0.6838 and the “VVLT Delayed word recognition RT correct” value (healthy elderly subjects [3]; 22 mg b.i.d. intranasal 7 days) was −120.03 (−237.07,−3.00) P = 0.0447 msec. For the same compound, the “VVLT Delayed word recognition correct” value (healthy elderly subjects [3]; 22 mg b.i.d. intranasal 7 days) was −0.43 (−4.43, 3.57) P = 0.8291, the “VVLT Word recall correct 1” value (healthy elderly subjects [3]; 22 mg b.i.d. intranasal 7 days) was −0.12 (−1.79, 1.54) P = 0.8816 and the “VVLT Word recall correct 2” value (healthy elderly subjects [3]; 22 mg b.i.d. intranasal 7 days) was −0.01 (−2.00, 1.99) P = 0.9959. For the same compound, the “VVLT Word recall correct 3” value (healthy elderly subjects [3]; 22 mg b.i.d. intranasal 7 days) was 0.99 (−1.30, 3.29) P = 0.3883, the “effects on VVLT, eye movements and VAS mood, calmness, alertness and nausea” value (healthy elderly subjects [3]; compared with placebo) was “No significant and consistent effects” and the “VAS Alertness” value (healthy elderly subjects [4]; [7]) was −1.09 (−3.74, 1.57) P = 0.4134 mm. The “VAS Calmness” value (healthy elderly subjects [4]; [7]) was 0.44 (−2.59, 3.48) P = 0.7694 mm, the “VAS Mood” value (healthy elderly subjects [4]; [7]) was −0.92 (−3.98, 2.13) P = 0.5462 mm and the “VAS Alertness” value (healthy elderly subjects [4]; 11 mg b.i.d. intranasal 7 days) was 0.63 (−2.15, 3.41) P = 0.6514 mm. For the same compound, the “VAS Calmness” value (healthy elderly subjects [4]; 11 mg b.i.d. intranasal 7 days) was 0.27 (−2.86, 3.40) P = 0.8615 mm, the “VAS Mood” value (healthy elderly subjects [4]; 11 mg b.i.d. intranasal 7 days) was −0.49 (−3.59, 2.62) P = 0.7530 mm and the “VAS Alertness” value (healthy elderly subjects [4]; 22 mg b.i.d. intranasal 7 days) was −0.21 (−2.86, 2.44) p = 0.8735 mm. The “VAS Calmness” value (healthy elderly subjects [4]; 22 mg b.i.d. intranasal 7 days) was 0.44 (−2.61, 3.49) P = 0.7734 mm, the “VAS Mood” value (healthy elderly subjects [4]; 22 mg b.i.d. intranasal 7 days) was −0.68 (−3.66, 2.29) P = 0.6455 mm and the “N‐back corr‐incorr/total 1” value (healthy elderly subjects [5]; [7]) was 0.026 (−0.026, 0.078) P = 0.3186. For the same compound, the “N‐back corr‐incorr/total 2” value (healthy elderly subjects [5]; [7]) was −0.002 (−0.068, 0.064) P = 0.9575, the “N‐back mean RT 2 back” value (healthy elderly subjects [5]; [7]) was −45.6 (−99.3, 8.2) P = 0.0944 msec and the “N‐back corr‐incorr/total 1” value (healthy elderly subjects [5]; 11 mg b.i.d. intranasal 7 days) was 0.027 (−0.023, 0.076) P = 0.2811. For the same compound, the “N‐back corr‐incorr/total 2” value (healthy elderly subjects [5]; 11 mg b.i.d. intranasal 7 days) was −0.016 (−0.081, 0.049) P = 0.6231, the “N‐back mean RT 1 back” value (healthy elderly subjects [5]; 11 mg b.i.d. intranasal 7 days) was 6.1 (−39.6, 51.8) P = 0.7893 msec and the “N‐back corr‐incorr/total 1” value (healthy elderly subjects [5]; 22 mg b.i.d. intranasal 7 days) was 0.020 (−0.029, 0.069) P = 0.4242. For the same compound, the “N‐back corr‐incorr/total 2” value (healthy elderly subjects [5]; 22 mg b.i.d. intranasal 7 days) was 0.036 (−0.028, 0.099) P = 0.2661, the “N‐back mean RT 1 back” value (healthy elderly subjects [5]; 22 mg b.i.d. intranasal 7 days) was −24.4 (−67.1, 18.3) P = 0.2558 msec and the “N‐back mean RT 2 back” value (healthy elderly subjects [5]; 22 mg b.i.d. intranasal 7 days) was −71.4 (−126.4,−16.3) P = 0.0123 msec. For the same compound, the “EEG Delta Fz‐Cz closed (uV^2/Hz)” value (healthy elderly subjects [6]; [7]) was −1.8% (−30.4%, 38.5%) P = 0.9140, the “EEG Delta Fz‐Cz open (uV^2/Hz)” value (healthy elderly subjects [6]; [7]) was −13.6% (−35.0%, 14.8%) P = 0.3010 and the “EEG Delta Pz‐O1 closed (uV^2/Hz)” value (healthy elderly subjects [6]; [7]) was −3.1% (−36.1%, 46.9%) P = 0.8765. For the same compound, the “EEG Delta Pz‐O1 open (uV^2/Hz)” value (healthy elderly subjects [6]; [7]) was −12.9% (−39.4%, 25.1%) P = 0.4391, the “EEG Delta Pz‐O2 closed (uV^2/Hz)” value (healthy elderly subjects [6]; [7]) was −13.4% (−39.2%, 23.5%) P = 0.4151 and the “EEG Delta Pz‐O2 open (uV^2/Hz)” value (healthy elderly subjects [6]; [7]) was 3.1% (−23.8%, 39.4%) P = 0.8382. The “EEG Delta Fz‐Cz closed (uV^2/Hz)” value (healthy elderly subjects [6]; 11 mg b.i.d. intranasal 7 days) was −14.8% (−37.6%, 16.4%) P = 0.3023, the “EEG Delta Fz‐Cz open (uV^2/Hz)” value (healthy elderly subjects [6]; 11 mg b.i.d. intranasal 7 days) was −2.5% (−25.2%, 27.0%) P = 0.8435 and the “EEG Delta Pz‐O1 closed (uV^2/Hz)” value (healthy elderly subjects [6]; 11 mg b.i.d. intranasal 7 days) was −12.4% (−41.5%, 31.2%) P = 0.5079. The “EEG Delta Pz‐O1 open (uV^2/Hz)” value (healthy elderly subjects [6]; 11 mg b.i.d. intranasal 7 days) was −5.4% (−33.6%, 34.6%) P = 0.7474 and the “EEG Delta Pz‐O2 closed (uV^2/Hz)” value (healthy elderly subjects [6]; 11 mg b.i.d. intranasal 7 days) was −0.4% (−28.5%, 38.7%) P = 0.9799.
